According to ChEMBL document CHEMBL4390693, “New analogs of SYA013 as sigma-2 ligands with anticancer activity” (Bioorg Med Chem, 2019):

Key:
[1] = molecular target: Sigma non-opioid intracellular receptor 1 (Homo sapiens, UniProt Q99720); test: Displacement of [3H]-Pentazocine from sigma 1 receptor (unknown origin) expressed in HEK293T cell membranes
[2] = species: Homo sapiens; test: Selectivity index, ratio of Ki for displacement of [3H]-Pentazocine from sigma 1 receptor (unknown origin) expressed in HEK293T cell membranes to KI for displacement of [3H]-DTG from sigma 2 receptor (unknown origin) expressed in HEK293T cell membranes
In short: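 Sigma-1 and sigma-2 binding was run by the NIMH Psychoactive Drug Screening Program. pKi is the mean of three independent experiments, each done at least in triplicate. The index is the ratio of the two receptor Ki values.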

[3] = Displacement of [3H]-DTG from sigma 2 receptor (unknown origin) expressed in HEK293T cell membranes; set-up: species or system Homo sapiens
[4] = tested on: MDA-MB-231; test: Cytotoxicity against human MDA-MB-231 cells assessed as reduction in cell viability incubated for 24 hrs by resazurin reagent based fluorescent assay; type: functional; settings: MDA-MB-231, 24 h
In short: (§1)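 Cells seeded at 20,000 per well, attached overnight in experimental medium with 5% FBS at 37 °C, then exposed to varying concentrations of σ2 ligands in 1:9 DMSO/acetone (cisplatin in 0.9% saline) for 24, 48 or 72 h, with re-dosing every 24 h. Matched vehicle controls. Read-out is 0.02% resazurin for 2-3 h, fluorescence ex 560/em 590 nm, viability as % of control. IC50 from non-linear regression of log concentration.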

[5] = tested on: HEK293; test: Cytotoxicity against HEK293 cells assessed as reduction in cell viability incubated for 72 hrs by resazurin reagent based fluorescent assay; settings: Homo sapiens, HEK293, 72 h; in short: as §1
[6] = tested on: MDA-MB-231; test: Cytotoxicity against human MDA-MB-231 cells assessed as reduction in cell viability incubated for 72 hrs by resazurin reagent based fluorescent assay; type: functional; settings: MDA-MB-231, 72 h; in short: as §1
[7] = tested on: MDA-MB-231; test: Cytotoxicity against human MDA-MB-231 cells assessed as reduction in cell viability incubated for 48 hrs by resazurin reagent based fluorescent assay; type: functional; settings: MDA-MB-231, 48 h; in short: as §1
[8] = tested on: A549; test: Cytotoxicity against human A549 cells assessed as reduction in cell viability resazurin reagent based fluorescent assay; type: functional; in short: as §1
[9] = tested on: PANC-1; test: Cytotoxicity against human PANC1 cells assessed as reduction in cell viability resazurin reagent based fluorescent assay; type: functional; in short: as §1
[10] = tested on: MIA PaCa-2; test: Cytotoxicity against human MIAPaCa2 cells assessed as reduction in cell viability resazurin reagent based fluorescent assay; type: functional; in short: as §1
[11] = tested on: MCF-10A; test: Cytotoxicity against human MCF10A cells assessed as reduction in cell viability resazurin reagent based fluorescent assay; in short: as §1
[12] = tested on: MDA-MB-468; test: Cytotoxicity against human MDA-MB-468 cells assessed as reduction in cell viability resazurin reagent based fluorescent assay; type: functional; in short: as §1
[13] = tested on: PC-3; test: Cytotoxicity against human PC3 cells assessed as reduction in cell viability resazurin reagent based fluorescent assay; type: functional; in short: as §1

Chain of Sigma non-opioid intracellular receptor 1 (Q99720 whole entry): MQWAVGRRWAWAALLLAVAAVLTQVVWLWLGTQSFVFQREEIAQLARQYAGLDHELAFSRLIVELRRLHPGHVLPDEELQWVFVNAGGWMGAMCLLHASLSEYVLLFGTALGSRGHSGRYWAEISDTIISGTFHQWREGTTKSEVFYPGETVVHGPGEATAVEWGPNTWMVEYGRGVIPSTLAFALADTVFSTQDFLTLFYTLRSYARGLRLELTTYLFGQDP

Row | Compound | Ki [1] [nM] | Ratio Ki [2] | Ki [3] [nM] | pKi [3] | IC50 [4] [nM] | IC50 [5] [nM] | IC50 [6] [nM] | IC50 [7] [nM] | IC50 [8] [nM] | IC50 [9] [nM] | IC50 [10] [nM] | IC50 [11] [nM] | IC50 [12] [nM] | IC50 [13] [nM]
1 | O=C1c2ccc(Cl)cc2CC1CCN1CCCN(c2ccc(Cl)cc2)CC1 (stereo not drawn) | 26 | 1.4 | 19 | 7.72 | – | – | – | – | – | – | – | – | – | –
2 | O=C1c2ccc(F)cc2CC1CCN1CCCN(c2ccc(Cl)cc2)CC1 (stereo not drawn) | 63 | 105 | 0.6 | 9.22 | 33600 | 41300 | 20100 | 23500 | – | – | – | – | – | –
3 | O/N=C(\CCCN1CCCN(c2ccc(Cl)cc2)CC1)c1ccc(F)cc1 | 5.1 | 1.5 | 3.5 | 8.46 | 17000 | – | 7000 | 8000 | 5800 | 140 | 1500 | 20000 | 4000 | 6900
4 | Fc1ccc2c(c1)CC(CCN1CCCN(c3ccccn3)CC1)C2 (stereo not drawn) | 22 | 15.7 | 1.4 | 8.85 | – | – | – | – | – | – | – | – | – | –
5 | O=C1c2ccccc2CC1CCN1CCCN(c2ccc(Cl)cc2)CC1 (stereo not drawn) | 21 | 4.8 | 4.4 | – | – | – | – | – | – | – | – | – | – | –
6 | O=C1C(CCN2CCCN(c3ccc(Cl)cc3)CC2)=Cc2cc(Cl)ccc21 | 4.9 | 0.4 | 13 | 7.9 | – | – | – | – | – | – | – | – | – | –
7 | O=C(CCCN1CCCN(c2ccc(Cl)cc2)CC1)c1ccc(F)cc1 | – | – | – | – | 36000 | – | 15000 | 18000 | 6200 | 400 | 2000 | 22000 | 5000 | 8200
8 | O=C1c2ccc(F)cc2CC1CCN1CCCN(c2ccc(Cl)cn2)CC1 (stereo not drawn) | 16 | 22.9 | 0.7 | 9.13 | – | – | – | 58000 | 52000 | 51000 | 42000 | – | – | –
9 | O/N=C1/c2ccc(F)cc2CC1CCN1CCCN(c2ccc(Cl)cc2)CC1 (stereo not drawn) | 277 | 0.7 | 407 | 6.4 | – | – | – | 8000 | > 200000 | 76000 | 10000 | – | – | –
10 | O=C1C(CCN2CCCN(c3ccc(Cl)cc3)CC2)=Cc2cc(F)ccc21 | 78 | 3.9 | 20 | 7.7 | – | – | – | – | – | – | – | – | – | –
11 | O=C1c2ccc(Cl)cc2CC1CCN1CCN(c2ccc(Cl)cc2)CC1 (stereo not drawn) | 21 | 1.2 | 18 | 7.74 | – | – | – | – | – | – | – | – | – | –
12 | O=C1c2ccc(F)cc2CC1CCN1CCCN(c2ccccn2)CC1 (stereo not drawn) | 44 | 24.4 | 1.8 | 8.75 | – | – | – | – | – | – | – | – | – | –
